MrgX1 antag – human MrgX1 receptor antagonism, primary screen | MRGX1-HEK293 calcium flux, Fluo-4, BAM8-22 antagonism; stronger effect = lower value | 310,000 compounds, 1.3% hits | B-score at 10 µM;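 active = calcium-response B-score plate-corrected more than 3 library SD below zero, starting fluorescence within 5 deviations, no agonist response on first addition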;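 note: peak minus trough fluorescence over baseline after final BAM8-22 challenge near maximal dose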
Target sequence (Q96LB2 whole entry, looked up): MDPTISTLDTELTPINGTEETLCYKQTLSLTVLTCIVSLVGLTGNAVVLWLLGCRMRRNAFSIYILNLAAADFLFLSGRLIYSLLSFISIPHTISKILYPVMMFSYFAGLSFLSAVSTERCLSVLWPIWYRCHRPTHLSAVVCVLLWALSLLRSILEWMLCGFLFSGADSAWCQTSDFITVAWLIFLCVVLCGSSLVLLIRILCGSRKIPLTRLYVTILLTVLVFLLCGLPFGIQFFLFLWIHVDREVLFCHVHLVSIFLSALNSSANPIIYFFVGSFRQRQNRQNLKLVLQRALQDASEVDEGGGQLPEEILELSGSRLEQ
RGS4 act – RGS4 potentiation or activation; HEK293 M3R/inducible RGS4, carbachol calcium flux Fluo4; stronger effect = lower value; B-score at 10 µM; 310,000 compounds, 0.92% hits;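 active = B-score of the integrated calcium signal more than 4 SD below the library mean, with starting fluorescence not abnormally high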;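 note: negative B-score means reduced calcium response which marks RGS4 activation or potentiation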
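Material: M3R-expressing HEK293 line, RGS4 induced by doxycycline | Schedule: Overnight RGS4 induction, 30 min dye load 37 °C, 20 min compound RT | Measured by: Fluo4 fluorescence kinetic imaging of calcium | Read-out: Integrated calcium ratio converted to B score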
RGS4 block – human RGS4 inhibition | P49798 | HEK293 M3R/RGS4 inducible, Fluo-4 calcium flux; stronger effect = higher value; triggered by carbachol at its EC20 | B-score at 10 µM | 310,000 compounds, 0.45% hits | AID 463165;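 active = B-score, a plate-corrected calcium signal, over three deviations above library mean, with baseline fluorescence within five deviations of library mean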;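 note: RGS4 expression induced by doxycycline in cells with stable M3 receptor; B-score is computed from the integrated fluorescence ratio over baseline after carbachol; higher B-score means a larger calcium signal and so more RGS4 inhibition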
Target sequence (P49798 whole entry, looked up): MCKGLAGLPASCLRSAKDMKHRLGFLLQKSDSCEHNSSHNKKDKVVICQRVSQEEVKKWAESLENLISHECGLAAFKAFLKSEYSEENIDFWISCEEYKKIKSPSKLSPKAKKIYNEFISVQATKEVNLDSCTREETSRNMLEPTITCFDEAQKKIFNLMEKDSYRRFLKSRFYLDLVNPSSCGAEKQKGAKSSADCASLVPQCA
MrgX1 ag – activates human MrgX1 receptor signaling; Q96LB2; MrgX1-HEK293 cells, Fluo-4 calcium fluorescence, agonist mode; stronger effect = higher value; B-score at 10 µM; 310,000 compounds, 0.44% hits;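 active = calcium response B-score plate-corrected fluorescence ratio at least 3 library SD, with starting fluorescence B-score inside 5 SD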
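Material: HEK293 cells stably expressing human MrgX1 receptor | Quantity: 15,000 cells per well | Times: Cells plated overnight, dye loaded 0.5 h 37 °C, 0.5 h room temperature | Measured by: Kinetic Fluo-4 NW fluorescence of intracellular calcium | Control set: Positive and negative controls per plate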
MrgX1 allo act – human MrgX1 positive allosteric modulation, primary screen. 310,000 compounds, 0.63% hits. B-score at 10 µM. Q96LB2. MrgX1-HEK293, Fluo-4 calcium flux, FDSS; stronger effect = higher value;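 active = plate-corrected calcium response at least 3 library SD above typical, normal starting fluorescence, not activating the receptor alone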;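 note: compound read alongside a low EC10 to EC30 dose of BAM8-22 agonist; peak minus trough fluorescence over baseline measured at the second addition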
* hit, by the source's call. A selection: hits, their analogues and other compounds. The true share with any hit is near 3.5%.

What do the screens show for `CC(C)On1c(SCC(=O)N(C)C)nc2ccccc2c1=O`?
MrgX1 antag: inactive; RGS4 act: inactive; RGS4 block: inactive; MrgX1 ag: inactive; MrgX1 allo act: inactive

How did COc1ccc(OC)c(C2=C/C(=C/c3ccccn3)C(=O)O2)c1 do in these assays?
MrgX1 antag: inactive; RGS4 act: -7.9*; RGS4 block: inactive; MrgX1 ag: inactive; MrgX1 allo act: inactive

How did Cc1ccc(Cn2c(-c3nonc3N)nc3ccccc32)cc1 do in these assays?
MrgX1 antag: inactive; RGS4 act: inactive; RGS4 block: inactive; MrgX1 ag: inactive; MrgX1 allo act: inactive

Results for O=C(NN1C(=O)/C(=C/c2ccc(O)cc2)SC1=S)c1ccccc1O ?
MrgX1 antag: -7.8*; RGS4 act: inactive; RGS4 block: inactive; MrgX1 ag: inactive; MrgX1 allo act: inactive

Results for COc1ccc(-c2csc(NC(=S)NC(=O)/C=C/c3ccc(C(C)C)cc3)n2)cc1OC ?
MrgX1 antag: inactive; RGS4 act: inactive; RGS4 block: inactive; MrgX1 ag: inactive; MrgX1 allo act: inactive

How did O=C(NC1CCN(Cc2ccccc2)CC1)c1ccccc1OCc1ccccc1 do in these assays?
MrgX1 antag: inactive; RGS4 act: inactive; RGS4 block: inactive; MrgX1 ag: inactive; MrgX1 allo act: inactive

Results for COc1ccc(C(=O)NC(=S)NNC(=O)Cc2cccs2)cc1 ?
MrgX1 antag: inactive; RGS4 act: inactive; RGS4 block: inactive; MrgX1 ag: 55*; MrgX1 allo act: inactive

What do the screens show for `CN1CCN(C2=Cc3ccccc3Sc3cc(F)c(F)cc32)CC1`?
MrgX1 antag: inactive; RGS4 act: inactive; RGS4 block: inactive; MrgX1 ag: inactive; MrgX1 allo act: inactive

What do the screens show for `Cc1ccc(Cn2nc(C)c(NC(=O)CCCn3nc(C)c([N+](=O)[O-])c3C)c2C)cc1`?
MrgX1 antag: inactive; RGS4 act: inactive; RGS4 block: inactive; MrgX1 ag: inactive; MrgX1 allo act: inactive

What do the screens show for `Cc1cc(C)nc(NS(=O)(=O)c2ccc(NC(=O)c3snnc3C)cc2)n1`?
MrgX1 antag: inactive; RGS4 act: inactive; RGS4 block: inactive; MrgX1 ag: inactive; MrgX1 allo act: inactive

Results for COc1cc(/C=C(/C#N)c2ccc(F)cc2)ccc1Oc1ccc([N+](=O)[O-])cn1 ?
MrgX1 antag: inactive; RGS4 act: inactive; RGS4 block: inactive; MrgX1 ag: inactive; MrgX1 allo act: inactive

What do the screens show for `C/C(Cl)=C/CSc1nn2c(=O)c3ccccc3nc2s1`?
MrgX1 antag: inactive; RGS4 act: inactive; RGS4 block: inactive; MrgX1 ag: inactive; MrgX1 allo act: 7.8*

Results for O=C(O)CCC(NC(=O)C1CCCN1C(=O)OCc1ccccc1)C(=O)O (stereo not drawn) ?
MrgX1 antag: -6.4*; RGS4 act: inactive; RGS4 block: inactive; MrgX1 ag: inactive; MrgX1 allo act: inactive

What do the screens show for `Nc1nc(F)nc2c1ncn2[C@@H]1O[C@H](CO)[C@@H](O)[C@@H]1O`?
MrgX1 antag: inactive; RGS4 act: inactive; RGS4 block: inactive; MrgX1 ag: inactive; MrgX1 allo act: inactive

What do the screens show for `Cc1ccc(S(=O)(=O)c2c(C)cc(C)nc2Oc2cccc(C(F)(F)F)c2)cc1`?
MrgX1 antag: inactive; RGS4 act: -8.2*; RGS4 block: inactive; MrgX1 ag: inactive; MrgX1 allo act: inactive

What do the screens show for `COc1cc(OC)cc(-c2nnc(Sc3ccc(C=O)cc3[N+](=O)[O-])o2)c1`?
MrgX1 antag: -4.5*; RGS4 act: inactive; RGS4 block: 7.2*; MrgX1 ag: inactive; MrgX1 allo act: inactive

What do the screens show for `O=C(O)CCCC(=O)NNC(=O)c1cccc(Br)c1`?
MrgX1 antag: inactive; RGS4 act: inactive; RGS4 block: inactive; MrgX1 ag: inactive; MrgX1 allo act: inactive

Results for Cc1ccc(C2C(C#N)=C(N)SC(N)=C2C#N)c(C)c1 ?
MrgX1 antag: inactive; RGS4 act: inactive; RGS4 block: inactive; MrgX1 ag: 52*; MrgX1 allo act: inactive

Results for O=C(CN1CCN(C(=O)c2ccco2)CC1)N1CCc2[nH]c3ccccc3c2C1 ?
MrgX1 antag: -5.9*; RGS4 act: inactive; RGS4 block: inactive; MrgX1 ag: inactive; MrgX1 allo act: inactive

What do the screens show for `CCOc1ccc(-c2cc(C(=O)N3CCN(c4ccccn4)CC3)c3ccccc3n2)cc1`?
MrgX1 antag: inactive; RGS4 act: inactive; RGS4 block: inactive; MrgX1 ag: inactive; MrgX1 allo act: inactive

What do the screens show for `CCN(CC)C(=O)Oc1ccc2ccccc2c1Cl`?
MrgX1 antag: inactive; RGS4 act: inactive; RGS4 block: inactive; MrgX1 ag: inactive; MrgX1 allo act: inactive

How did CN1CCN(CCCNC(=O)c2ccc(/C=C3/Sc4ccccc4N(Cc4cccc(Cl)c4)C3=O)cc2)CC1 do in these assays?
RGS4 act: -7.7*; RGS4 block: inactive

How did COc1cc(/C=N\Nc2nc3ccccc3o2)cc(OC)c1OC do in these assays?
MrgX1 antag: -6.6*; RGS4 act: inactive; RGS4 block: inactive; MrgX1 ag: inactive; MrgX1 allo act: inactive

How did CC1S/C(=N/N=C/c2ccco2)N(Cc2ccccc2)C1=O (stereo not drawn) do in these assays?
MrgX1 antag: inactive; RGS4 act: inactive; RGS4 block: inactive; MrgX1 ag: inactive; MrgX1 allo act: 8*

How did Cc1sc2nc(CSc3cccc(C(F)(F)F)c3)[nH]c(=O)c2c1C do in these assays?
MrgX1 antag: -5.1*; RGS4 act: inactive; RGS4 block: inactive; MrgX1 ag: inactive; MrgX1 allo act: inactive

Results for O=C(CCCn1cnc([N+](=O)[O-])n1)Nc1ccc(Cl)cc1Cl ?
MrgX1 antag: -9.1*; RGS4 act: inactive; RGS4 block: inactive; MrgX1 ag: inactive; MrgX1 allo act: inactive

Results for COc1cccc(CNC(=O)CCC2CCCN(C(=O)c3ccc(C)nc3)C2)c1 (stereo not drawn) ?
MrgX1 antag: inactive; RGS4 act: inactive; RGS4 block: inactive; MrgX1 ag: inactive; MrgX1 allo act: inactive

What do the screens show for `CC1CCC(C(C)C)C(OC(=O)Cn2c(-c3ccc(F)cc3)[n+](C)c3ccccc32)C1` (stereo not drawn)?
MrgX1 antag: -5.8*; MrgX1 ag: inactive; MrgX1 allo act: inactive

Results for Fc1ccccc1CN1CCCCCCC1 ?
MrgX1 antag: inactive; RGS4 act: inactive; RGS4 block: inactive; MrgX1 ag: inactive; MrgX1 allo act: inactive

How did O=c1c2c(nc3n1CCCCC3)sc1c(O)c(Br)ccc12 do in these assays?
MrgX1 antag: -5.4*; RGS4 act: inactive; RGS4 block: inactive; MrgX1 ag: inactive; MrgX1 allo act: inactive

Results for O=C(CSc1nnc2c(n1)[nH]c1ccc(F)cc12)NCc1ccc(F)cc1 ?
MrgX1 antag: inactive; RGS4 act: inactive; RGS4 block: inactive; MrgX1 ag: inactive; MrgX1 allo act: inactive

Assay outcomes as filed in PubChem.
